# Assay outcomes (PubChem BioAssay)
# A selection: hits, their analogues and other compounds. The true share with any hit is near 2.2%.
# Mcl1 Bid PPI: Mcl-1/Bid interaction inhibition; TR-FRET Mcl-1/Bid-Dy647 peptide binding, 1536-well; inhibition, % at 21.7 µM; hit rate 0.97% among 220,000; AID 1021;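 active means compounds that cut the binding signal by more than half at the single screening dose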;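 further: His-tagged Mcl-1 with europium anti-His antibody binding Bid BH3 peptide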
# MCL1-BIM inh: inhibitors of human MCL1 binding to BIM-BH3 peptide; GST-MCL1 / FITC-Bim-BH3 fluorescence polarization; hit rate 0.68% among 320,000; inhibition, % at 10.9 µM; Q07820;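 active means inhibition above the mean inhibition of all tested compounds plus 3 SD, set per campaign, cut at about 40% in these data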;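 further: higher means more loss of mP so more displacement of Bim peptide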
# RBBP9 inh: blocks human serine hydrolase RBBP9. recombinant RBBP9, FP-Rh probe fluorescence polarization. O75884. AID 1515. inhibition, % at 7.94 µM. hit rate 0.2% among 220,000;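 active means inhibition above the campaign mean of all tested compounds plus 3 SD, cut at about 14% in these data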
# Target sequence (O75884 whole entry, looked up): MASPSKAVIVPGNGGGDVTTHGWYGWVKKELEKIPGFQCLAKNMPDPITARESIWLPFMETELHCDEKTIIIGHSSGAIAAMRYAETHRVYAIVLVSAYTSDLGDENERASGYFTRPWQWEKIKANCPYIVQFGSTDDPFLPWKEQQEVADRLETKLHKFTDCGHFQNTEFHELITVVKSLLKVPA
#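 Test system: recombinant human RBBP9. Quantity: 2.5 µM RBBP9 dispensing solution, before mixing. Detection: FP readout at 525/598 nm. Reagent: Serine-hydrolase probe FP-Rh, 375 nM pre-mixing. Measure: % inhibition. Control set: DMSO-treated enzyme wells and wells lacking RBBP9. Buffer or medium: Tris-NaCl-Pluronic buffer, pH 8.0. Times: preincubation 30 min plus labeling 45 min at 25 °C.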
# EBV gp42 block: blocks Epstein-Barr virus glycoprotein 42 binding; inhibition, % (tested at 21.74 µM); Q1HVG2; Fluorescence polarization binding assay, mP read-out; AID 1085; hit rate 0.42% among 220,000; in the data active means inhibition above about 50%
# Target sequence (Q1HVG2 whole entry, looked up): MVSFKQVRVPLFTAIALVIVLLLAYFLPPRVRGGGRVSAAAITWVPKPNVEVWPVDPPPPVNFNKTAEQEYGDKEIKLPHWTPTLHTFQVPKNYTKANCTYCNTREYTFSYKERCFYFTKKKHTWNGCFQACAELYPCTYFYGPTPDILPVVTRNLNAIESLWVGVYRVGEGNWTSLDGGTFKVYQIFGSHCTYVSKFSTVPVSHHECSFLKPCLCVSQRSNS
# Mcl1 Noxa PPI: Mcl-1/Noxa interaction inhibition | inhibition, % at 21.7 µM | hit rate 1.5% among 220,000 | Q07820 | TR-FRET Mcl-1/Noxa peptide binding, 2 h | AID 1022;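 active means compounds that cut the protein-peptide binding signal by more than 50% relative to plate controls in a single-dose test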;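 further: His-tagged Mcl-1 with rhodamine Noxa BH3 peptide and terbium anti-His antibody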
# Bim-Mcl-1: human Bim-Mcl-1 interaction inhibition | Q07820 | Bead-based flow cytometry, Bim peptide-Mcl-1 binding | inhibition, % at 10 µM | hit rate 0.1% among 190,000 | AID 1009; in the data active means inhibition above about 40%
# Hits are given with their value; - = inactive; . = not tested or not shown; ! = not active in a repeat.
SMILES,Mcl1 Bid PPI,MCL1-BIM inh,RBBP9 inh,EBV gp42 block,Mcl1 Noxa PPI,Bim-Mcl-1
O=C1SC(SCc2ccccc2Cl)=N/C1=C\c1ccc(C(=O)O)cc1,-,-,-,-,80.2,-
Cc1cc(C)cc(N(C(C)C(=O)N2CCOCC2)S(C)(=O)=O)c1 (configuration not stated),53,-,-,-,-,-
N#CC1=C(N)OC2=C(CCC/C2=C/c2ccoc2)C1c1ccoc1 (configuration not stated),-,.,-,-,-,-
O=C(Nc1cccc(Cl)c1)c1cc(N=Nc2ccc([N+](=O)[O-])cc2Cl)ccc1O,100.2,-,-,79.0,108.8,.
CCCC(=O)N(CCN1CCOCC1)c1nc2c(OCC)cccc2s1,.,-,.,.,.,.
CCN(C(=O)CN1CCN(C)CC1)c1cccc2ccccc12,56,-,-,-,-,-
CC(C)COC(=O)/C(C#N)=C/c1cn(Cc2ccccc2)c2ccccc12,-,-,-,-,-,40
COc1ccc(/C=C2/SC(=S)N(c3ccc(S(=O)(=O)Nc4nccs4)cc3)C2=O)cc1,-,-,-,-,101.0,.
CN1CCN(c2ccc(C(F)(F)F)cc2NC(=O)Nc2ccccc2)CC1,.,-,.,.,.,.
O=c1c(O[C@@H]2O[C@H](CO)[C@H](O)[C@H](O)[C@H]2O)c(-c2ccc(O)c(O)c2)oc2cc(O)cc(O)c12,-,.,-,-,-,-
COc1ccc(C(=O)C[n+]2cc(-c3ccc(OC)cc3)n3c2CCCC3)cc1,-,-,-,-,-,-
O=Cc1ccc(OCC(=O)Nc2ccccc2C(F)(F)F)cc1,-,-,-,-,-,-
CC(C)=C1C(=O)NN(c2ccc(C)c(Cl)c2)C1=O,-,-,-,-,-,45
Cc1occc1C(=O)N=Nc1c(O)[nH]c2ccc(Br)cc12,-,-,-,-,51.3,-
CCN(CC(=O)Nc1ccc(NC(C)=O)cc1)C(=O)CCCc1nc2ccccc2s1,.,-,.,.,.,.
O=C1Nc2ccccc2N2CCCC12 (configuration not stated),-,-,-,-,-,-
N#Cc1ccsc1NC(=O)CN1CCN(c2ccccc2)CC1,-,-,-,-,-,-
COc1ccc(-c2csc(NC(=O)CSc3nc(C)nc4sc(C(=O)O)c(C)c34)n2)cc1,-,-,-,65,99,.
CCOc1ccc(N(Cc2cc3ccc(C)cc3[nH]c2=O)S(=O)(=O)c2ccccc2)cc1,.,-,.,.,.,.
O=C(Nc1ccc(O)cc1)C1CC=CCC1 (configuration not stated),-,-,-,-,56,-
CCn1c(SCC(=O)N2CCOCC2)nc2oc3c(Cl)cc(Cl)cc3c(=O)c2c1=O,-,-,-,-,54,-
COc1nccnc1NS(=O)(=O)c1ccc(N/C=C2\CCCCC2=O)cc1,-,-,-,-,-,-
COc1ccc2c(c1)C=Cc1ccccc1O2,.,-,.,.,.,.
c1coc(-c2nc3c4c5c(sc4ncn3n2)CCCC5)c1,97,-,-,-,-,-
O=c1[nH]c(=S)[nH]c2c1C(c1ccc(Br)cc1)c1c([nH]c(=S)[nH]c1=O)O2,.,72,.,.,.,.
SMILES,Mcl1 Bid PPI,MCL1-BIM inh,RBBP9 inh,EBV gp42 block,Mcl1 Noxa PPI,Bim-Mcl-1
O=C1N=c2ccccc2=C1c1sc(=S)n(NC(=O)c2ccccc2)c1O,-,-,-,-,-,.
Cc1cccc(/N=C/c2sc3ccccc3c2O)n1,-,-,-,-,82,.
Cc1ccc(N2CCN(S(=O)(=O)c3nnc(NC(=O)c4ccccc4)s3)CC2)cc1,.,-,.,.,.,.
O=C(OCCN=C1NS(=O)(=O)c2ccccc21)c1cccs1,-,-,-,-,-,-
O=C(NCCN1CCOCC1)c1cc(Cl)ccc1[N+](=O)[O-],-,-,-,-,-,73
Cc1ccc(C2C3=C(CCCC3=O)Nc3[nH]c(=S)[nH]c(=O)c32)cc1 (configuration not stated),-,-,-,82,-,-
Cc1ccccc1N(C)C(=O)C1CCCN(c2ncnc3c2nc2n3CCCCC2)C1 (configuration not stated),.,-,.,.,.,.
Cc1cc2nc(-c3cccnc3SCC(=O)NCc3ccco3)[nH]c2cc1C,-,-,-,-,73,-
CCSc1nc2ccccc2n1C(=O)/C=C\c1ccc(OC)c(OC)c1,-,-,-,-,62,-
C=C(C)C(=O)Nc1cccc(C2=NOC3(C2)C[C@H](C(N)=O)N(C(=O)c2ccccc2)C3)c1 (some centres not stated),-,-,.,-,61,.
COc1ccc(OC)c(NC(=O)c2ccc3c(c2)C(=O)N(CC2CCCO2)C3=O)c1 (configuration not stated),.,-,.,.,.,.
